Screens as filed in PubChem.
Cav3 T inh = human Cav3.2 channel inhibition, primary screen; 4% of 100,000 active; B-score at 10 µM; Cav3.2-expressing cells, Fluo-4 calcium fluorescence FDSS; stronger effect = lower value;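 active means single-dose well whose peak fluorescence ratio is a statistical outlier from its plate by either plate-standardised score or position-corrected B-score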
HUVEC inhibit = inhibitors of human endothelial cell proliferation | HUVEC proliferation, CellTiter-Glo luminescence, 72 h; stronger effect = lower value | viability, % at 10 µM (by protocol) | 1.1% of 86,000 active | AID 648;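 active means viability at or below 30%; inactive means viability above 30%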;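 further: 100% = median luminescence of DMSO-only cell control wells on each plate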
H69AR growth 86K = blocks growth of human H69AR lung tumor cells; H69AR lung tumor viability, ATP luminescence, 72 h; stronger effect = lower value; viability, % at 10 µM; 6% of 85,000 active;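 active means viability at or below 40%; inactive means viability above 40%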;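 further: multidrug resistant small cell line overexpressing MRP-1 efflux transporter; 100% = mean luminescence of untreated control wells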
PTEN del growth = PTEN-deleted cell growth suppression; HCT116 PTEN-null viability, CellTiter-Glo, 60 h; stronger effect = lower value; viability, % at 10 µM; 1.2% of 140,000 active; AID 827;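 active means viability at or below a set limit, 4 SD under the median of all tested compounds, cut at about 3.7% in these data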;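 further: PTEN knockout HCT116 line with beta catenin targeted HCT116 as companion control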
Fibroblast inh = blocks proliferation of human lung fibroblasts | LL 47 human lung fibroblast viability, ATP luminescence; stronger effect = lower value | viability, % at 10 µM | 1.1% of 85,000 active;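 active means viability at or below 50% in the single dose screen; inactive means viability above 50%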;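 further: compound exposure lasted 72 h before the ATP readout; 100% = median luminescence of untreated cell-only wells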
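Times – overnight cell rest, 72 h compound treatment at 37 °C · Test system – human lung fibroblast line LL 47, low passage · Amount – 1,150 cells in each well · Controls – cell-only wells, no compound · Doses – 0.1% DMSO in all compound wells · Measured by – CellTiter-Glo luminescence · Buffer or medium – IMEM plus 15% FBS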
HCT116 bCat-KO = beta-catenin-lacking colon tumor cell growth suppression; AID 818; HCT116 beta-catenin knockout viability, CellTiter-Glo, 60 h; stronger effect = lower value; viability, % at 10 µM; 1.5% of 140,000 active;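 active means viability at or under a set limit, the compound median less 4 SD, cut at about 6% in these data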;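 further: 0% = Hyamine 1622 control at 20 µM and 100% = untreated cell control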
Numbers without * were called inactive. The list is not random: actives were taken first. Their share in the collection is about 7.1%.

Results for Cc1cc(C)c2nc(NNC(=O)c3ccc(S(=O)(=O)N4CCCCC4)cc3)sc2c1 ?
Cav3 T inh: -1.9; PTEN del growth: 12; HCT116 bCat-KO: 8

What do the screens show for `Clc1cccc(-c2ccc(/C=N/n3cnnc3)o2)c1Cl`?
Cav3 T inh: -0.43; HUVEC inhibit: 9.8*; H69AR growth 86K: 106; PTEN del growth: 78; Fibroblast inh: 90; HCT116 bCat-KO: 76

How did CCOCCCNC(=O)C1CCN(c2cc(C)nc3c(-c4ccc(OC)c(OC)c4)c(C)nn23)CC1 do in these assays?
Cav3 T inh: 2.2; HUVEC inhibit: 106; H69AR growth 86K: 33*; PTEN del growth: 63; Fibroblast inh: 106; HCT116 bCat-KO: 72

What do the screens show for `COc1cccc(OC)c1C(=O)Oc1ccc2c(c1)O/C(=C\c1ccncc1)C2=O`?
PTEN del growth: 56; HCT116 bCat-KO: 59

Results for CCCNC(=O)CSc1nnc(-c2ccccc2Br)n1-c1cccc(C(F)(F)F)c1 ?
PTEN del growth: 89; HCT116 bCat-KO: 80

How did O=C1Nc2ccc(Cl)cc2[C@@](C#CC2CC2)(C(F)(F)F)O1 do in these assays?
Cav3 T inh: -5.2*

How did Cc1cccc(NC(=S)N/N=C/c2c[nH]c3ccccc23)c1 do in these assays?
PTEN del growth: 15; HCT116 bCat-KO: 14

How did Cc1ccc(S(=O)(=O)C(C#N)c2nc3ccccc3nc2N2CCCC2)cc1 (stereo not drawn) do in these assays?
Cav3 T inh: -3.6; HUVEC inhibit: 73; H69AR growth 86K: 85; PTEN del growth: 81; Fibroblast inh: 99; HCT116 bCat-KO: 90

What do the screens show for `CN(Cc1ccccc1)C(=S)NC(=O)c1ccc(-c2ccccc2)cc1`?
PTEN del growth: 50; HCT116 bCat-KO: 52

How did CCOC(=O)Cc1c(C)nc2cc(-c3ccc(Cl)cc3)[nH]n2c1=O do in these assays?
Cav3 T inh: 0.62; HUVEC inhibit: 78; H69AR growth 86K: 104; PTEN del growth: 85; Fibroblast inh: 96; HCT116 bCat-KO: 82

Results for CCC1=NNc2cccc3c(OC)ccc1c23 ?
Cav3 T inh: -0.48; HUVEC inhibit: 21*; H69AR growth 86K: 98; PTEN del growth: 72; Fibroblast inh: 3.8*; HCT116 bCat-KO: 78

What do the screens show for `CCOC(=O)c1cccc(Nc2ncnc3ccc(C)cc23)c1`?
Cav3 T inh: 1.3; HUVEC inhibit: 84; H69AR growth 86K: 22*; PTEN del growth: 46; Fibroblast inh: 90; HCT116 bCat-KO: 43

How did COc1cc(OC)cc(C(=O)N(Cc2nc(-c3cccc(C)c3)no2)C(C)C)c1 do in these assays?
Cav3 T inh: -6.7*; HUVEC inhibit: 92; H69AR growth 86K: 68; PTEN del growth: 84; Fibroblast inh: 97; HCT116 bCat-KO: 80

How did O=C(Nc1ccc2ccccc2c1)[C@@H]1C[C@H]1[C@@H](NP(=O)(c1ccccc1)c1ccccc1)c1ccccc1 do in these assays?
Cav3 T inh: -1.7; PTEN del growth: 60; HCT116 bCat-KO: 63

Results for COC(=O)c1ccccc1NC(=O)CSCC(=O)Nc1ccc(F)cc1 ?
Cav3 T inh: -0.0045; PTEN del growth: 103; HCT116 bCat-KO: 103

How did COc1ccc(CCN(Cc2cccs2)S(=O)(=O)c2ccc(S(=O)(=O)N(C)C3CCCCC3)cc2)cc1OC do in these assays?
PTEN del growth: 76; HCT116 bCat-KO: 69

What do the screens show for `Cc1ccc(S(=O)(=O)N2CCC(=O)N(C(COCc3ccc(Cl)cc3)Cc3ccccc3)CC2)cc1` (stereo not drawn)?
Cav3 T inh: 0.87; PTEN del growth: 75; HCT116 bCat-KO: 70

How did Cc1cc(Nc2ccc(Cl)cc2)nc(NCc2ccccc2)n1 do in these assays?
PTEN del growth: 1.4*; HCT116 bCat-KO: 1.1*

What do the screens show for `C/C(=N\NC(=O)c1ccc(Cl)c(Cl)c1)c1cccc(NC(=O)C(C)C)c1`?
Cav3 T inh: -7.1*; PTEN del growth: 64; HCT116 bCat-KO: 90

What do the screens show for `O=c1c2ccccc2c(C=NCCc2ccccc2)c(O)n1Cc1ccccc1`?
Cav3 T inh: -3.9*; HUVEC inhibit: 100; H69AR growth 86K: 78; PTEN del growth: 91; Fibroblast inh: 104; HCT116 bCat-KO: 107
